Measured values published in PMC5161706 (Clinical cancer research : an official journal of the …, 2016).

Assays:
[1] = system: phosphorylation of p70S6K (Thr389); assay: Immunoblot for phospho- and total p70S6K in K7M2 cells; type: cell-based, murine; conditions: concentrations as low as 0.1μM, 4 hours, immunoblot (Fig 3A)
MG63.3 cells [2] = assay: Ex vivo lung culture metastatic outgrowth, MG63.3; type: cell-based, human
Outline: (§1)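 Tumor cells were tail-vein injected, and lung sections were then cultured ex vivo. K7M2 cells were grown in female BALB/c mice and MG63.3 in female SCID-beige mice, 8-10 weeks old. Culture media held a final 0.1uM or 1uM rapamycin, or volume-matched DMSO, refreshed every 2 days. Eight sections were imaged per condition. Burden was total GFP+ area per section normalised to day 0.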

[3] = system: phosphorylation of p70S6K (Thr389); assay: Immunoblot for phospho- and total p70S6K in MG63.3 cells; type: cell-based, human; conditions: concentrations as low as 0.1μM, 4 hours, immunoblot (Fig 3A)
MG63.3 cells [4] = assay: Spontaneous; type: in vivo, human; conditions: orthotopically injected MG63.3 cells, 5mg/kg daily IP (Fig 6D)
Outline: (§2)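 Cells were injected para-osseously into the proximal tibia: K7M2 into female BALB/c mice, human lines into female SCID-beige mice, 8-10 weeks old; MNNG at 1x10^6 cells. Mice received 5mg/kg IP rapamycin or vehicle daily, 5 days/week. Tumours were measured every 3-4 days and limbs amputated at 1.5-1.7 cm3. Survival ran from amputation, with metastasis confirmed at necropsy; Kaplan-Meier analysis, Gehan-Breslow-Wilcoxon test.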

MNNG cells = assay: Spontaneous; type: in vivo, human; conditions: orthotopically injected MNNG cells, 5mg/kg daily IP (Fig 6E)
Outline: as §2

K7M2 cells [5] = assay: In vitro ds-SL-mCherry reporter expression; type: cell-based, murine; conditions: 1μM rapamycin, 5 days in culture (Fig 4A)
K7M2 cells [6] = assay: Spontaneous; type: in vivo, murine; conditions: orthotopically injected K7M2 cells, 5mg/kg daily IP (Fig 6C)
Outline: as §2

[7] = Single rapamycin dose pharmacokinetic study, whole blood levels; type: in vivo, mice
Outline: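 Naive female athymic nude mice, 8-10 weeks old, received a single 5mg/kg IP dose (n=3 per condition). Whole blood was sampled at 0, 1, 2, 6, 24 and 48 h and quantified by validated LC/MS/MS. Parameters were derived noncompartmentally: Cmax and trough read directly from the data, AUC by the log-linear trapezoidal method.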

K7M2 cells [8] = assay: Ex vivo lung culture metastatic outgrowth, K7M2; type: cell-based, murine
Outline: as §1

MG63.3 cells [9] = assay: In vitro ds-SL-mCherry reporter expression; type: cell-based, human; conditions: 1μM rapamycin, 5 days in culture (Fig 4B)

CO[C@H]1C[C@@H]2CC[C@@H](C)[C@@](O)(O2)C(=O)C(=O)N2CCCC[C@H]2C(=O)O[C@H]([C@H](C)C[C@@H]2CC[C@@H](O)[C@H](OC)C2)CC(=O)[C@H](C)/C=C(\C)[C@@H](O)[C@@H](OC)C(=O)[C@H](C)C[C@H](C)/C=C/C=C/C=C/1C [rapamycin]
inhibition of phosphorylation of p70S6K [1]: effectively inhibited phosphorylation of p70S6K | metastatic outgrowth in ex vivo lung culture (MG63.3 cells [2]; MG63.3, 0.1μM rapamycin (Fig 5D, 5E)): robustly inhibited metastatic outgrowth | metastatic outgrowth in ex vivo lung culture (MG63.3 cells [2]; MG63.3, 1μM rapamycin (Fig 5D, 5E)): robustly inhibited metastatic outgrowth | inhibition of phosphorylation of p70S6K [3]: effectively inhibited phosphorylation of p70S6K | survival of mice from time of limb amputation (MG63.3 cells [4]): significantly prolonged survival | survival of mice from time of limb amputation (MNNG cells): significantly prolonged survival | effect on ds-SL-mCherry reporter expression in vitro (K7M2 cells [5]): no effect on reporter expression | survival of mice from time of limb amputation (K7M2 cells [6]): significantly prolonged survival | AUC/dose equivalent value ([7]; mice, 5mg/kg IP, noncompartmental methods, predicted sufficient to inhibit p70S6K phosphorylation and exert anti-metastatic activities): 3,555 [ng*hr/ml]/[mg/kg] | whole blood concentration maintained ([7]; naïve mice, single IP dose of 5mg/kg, for 24hrs (Fig 3C)): above 0.1 μM | metastatic outgrowth in ex vivo lung culture (K7M2 cells [8]; K7M2, 0.1μM rapamycin (Fig 5B, 5C)): robustly inhibited metastatic outgrowth | metastatic outgrowth in ex vivo lung culture (K7M2 cells [8]; K7M2, 1μM rapamycin (Fig 5B, 5C)): robustly inhibited metastatic outgrowth | effect on ds-SL-mCherry reporter expression in vitro (MG63.3 cells [9]): no effect on reporter expression
